# Most compounds without a hit are left out; they make up all but 2.1% or so of the library.
# pCIP destab: lowers stability of the mouse p/CIP coactivator protein; Q05BA5; F442A p/CIP-EGFP cells, EGFP fluorescence, 16 h; decrease of EGFP signal, % at 10 µM; actives 0.01% (n = 290,000);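 active = EGFP signal decrease of at least 30% at 10 µM or well 3 SD below plate mean, unless failing retest; inactive = the rest, including hits failing retest or dose response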
# RanGTP-Imp inh: disruptors of Ran-importin-beta complex formation – biochemical, FRET, CFP-Ran, YFP-importin-beta, homogeneous, primary screen; cell-free CFP-Ran/YFP-importin-beta FRET ratio; inhibition, % (test concentration not listed); actives 1.1% (n = 300,000); AID 2216;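 active = more than half of the replicate wells show a fall in the fluorescence ratio signal beyond about 16%, limit read from the data, passing the limit was not always enough; inconclusive = exactly half of the replicate wells pass the set limit; inactive = fewer than half of replicates pass the limit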;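 note: 0% = DMSO wells and 100% = Ran loaded with GDP instead of GTP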
# Runt-CBFb FRET: Runt domain-CBFb interaction inhibition. actives 0.46% (n = 220,000). Q01196+Q13951. inhibition, % at 20 µM. AID 1496. Cerulean-Runt/Venus-CBFb FRET ratio 530/480, 1 h;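 active = inhibition over about 50% at 20 µM in the single-dose screen, limit read from the data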;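 note: 0% = DMSO wells and 100% = excess unlabeled CBFb competitor control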
#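 Reagent – Venus-CBFb binding partner, 100 nM · Assay system – Cerulean-tagged RUNX1 Runt domain (FRET donor) fusion protein · Input – 100 nM per protein · Incubation – two 1 h room-temperature incubations shielded from light · Measured by – FRET fluorescence · Medium – Tris buffer pH 7.5 with salts and BSA · Benchmarks – unlabeled CBFb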
# Runt-SMMHC FRET: inhibitors of human RUNX1 Runt domain binding to CBFb-SMMHC; Cerulean-Runt/Venus-CBFb-SMMHC FRET ratio 530/480, 1 h; inhibition, % at 20 µM; actives 0.74% (n = 220,000); AID 1434;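 active = mean inhibition across duplicate retests at 20 µM reaching about 50%, limit read from the data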;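 note: 0% = DMSO wells and 100% = wells with excess untagged CBFb-SMMHC; inhibitors lower the FRET ratio by blocking Runt binding to CBFb-SMMHC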
# Hck Nef HTS: inhibitors of human Hck kinase activated by Nef. actives 0.68% (n = 220,000). AID 463187. Recombinant Hck-YEEI plus Nef, Z-Lyte FRET kinase assay. inhibition, % at 20 µM;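 active = Hck-Nef kinase inhibition above about 50%, limit read from the data; inactive = inhibition below that limit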;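 note: 0% = DMSO with Hck plus Nef and 100% = Hck alone without Nef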
# DSG3 Ab inh: human desmoglein-3 autoantibody binding inhibition. P32926. AID 588358. binding (percent of control), % at 10 µM. actives 0.48% (n = 310,000). DSG3-coupled beads, scFv-anti-DSG3-GFP binding, flow cytometry; active compounds read low;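 active = binding more than 3 SD below its plate's average and above zero; inconclusive = below that plate limit but binding exactly zero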;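 note: hits lower antibody fragment binding to DSG3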
# Target sequence (P32926 whole entry, looked up, the tested form may be a part): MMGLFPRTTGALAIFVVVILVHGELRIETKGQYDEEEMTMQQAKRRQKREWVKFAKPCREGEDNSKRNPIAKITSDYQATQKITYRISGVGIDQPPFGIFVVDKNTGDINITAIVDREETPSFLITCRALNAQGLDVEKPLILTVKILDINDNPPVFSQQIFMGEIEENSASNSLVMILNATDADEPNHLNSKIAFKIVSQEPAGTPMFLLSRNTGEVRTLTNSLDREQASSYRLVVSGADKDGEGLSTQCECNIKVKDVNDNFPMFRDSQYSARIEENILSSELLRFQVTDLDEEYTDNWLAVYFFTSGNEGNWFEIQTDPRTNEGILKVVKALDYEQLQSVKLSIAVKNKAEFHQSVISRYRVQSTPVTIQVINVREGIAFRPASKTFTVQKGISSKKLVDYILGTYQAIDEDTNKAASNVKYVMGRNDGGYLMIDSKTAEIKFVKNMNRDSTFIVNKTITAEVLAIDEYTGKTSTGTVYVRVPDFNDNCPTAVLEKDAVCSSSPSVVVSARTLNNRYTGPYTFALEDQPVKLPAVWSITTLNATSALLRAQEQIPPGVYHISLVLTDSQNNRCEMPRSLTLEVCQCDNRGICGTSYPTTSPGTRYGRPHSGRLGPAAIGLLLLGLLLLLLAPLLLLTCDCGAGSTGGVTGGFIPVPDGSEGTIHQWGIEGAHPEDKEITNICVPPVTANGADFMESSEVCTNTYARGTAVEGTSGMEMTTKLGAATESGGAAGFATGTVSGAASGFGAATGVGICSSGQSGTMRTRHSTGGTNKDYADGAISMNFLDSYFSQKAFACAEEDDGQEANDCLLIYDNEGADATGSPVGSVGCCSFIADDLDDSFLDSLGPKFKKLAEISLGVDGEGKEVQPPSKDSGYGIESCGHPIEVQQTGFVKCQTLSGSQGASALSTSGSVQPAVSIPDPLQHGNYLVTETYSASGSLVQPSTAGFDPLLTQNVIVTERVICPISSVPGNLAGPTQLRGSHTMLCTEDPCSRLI
# * hit, by the source's call; ? = inconclusive; . = no result shown.
SMILES,pCIP destab,RanGTP-Imp inh,Runt-CBFb FRET,Runt-SMMHC FRET,Hck Nef HTS,DSG3 Ab inh
COc1cc(CNc2ccc(N3CCCCC3)cc2)ccc1OCC(=O)NC(C)(C)C,-1,-2,.,.,.,111
CC(=O)C1C(c2ccncc2)NC(=O)NC1(O)C(F)(F)F (configuration not stated),-4,3,2,-2,6,.
CCC(=O)/C=C1/Sc2ccc(OC)cc2N1CC,-14,6,.,0,1,80
N=c1oc2cc(O)ccc2cc1C(=O)Nc1nc2ccccc2s1,6,136*,19,63*,81*,99
COc1ccc(C2C3=C(CC(C)(C)CC3=O)N(C)C3=C2C(=O)CC(C)(C)C3)cc1OC,-6,9,.,.,.,114
COc1cc(/C=C2\SC(=O)N(c3ccc(Cl)cc3)C2=O)cc([N+](=O)[O-])c1O,-9,.,-3,-14,75*,98
Cc1c(O)ccc2c(CN3CCN(Cc4ccccc4)CC3)cc(=O)oc12,-1,54*,.,.,.,100
O=C(O)C(=O)/C(=C\c1cccc2ccccc12)c1ccc2ccccc2n1,-10,63*,19,80*,1,110
Cc1ccccc1-n1c(SCC(=O)N/N=C/c2sccc2C)nc2ccccc2c1=O,4,1,-2,1,7,98
COc1ccc(NC(=O)NNC(=O)c2ccc3ccccc3c2O)c(OC)c1,4,-1,.,.,.,104
c1coc(C2=Nc3cccc4cccc(c34)N2)c1,5,7,6,-23,28,78*
CCCc1cc(=O)oc2c(CN3CCN(C)CC3)c(O)ccc12,-17,7,.,.,.,94
CC1=Nc2ccccc2/C1=C/c1nc(-c2ccc(C)s2)oc1O,-67,37*,-17,-36,8,122
CCN1CCc2nc(SCC(=O)Nc3ccc(OC)cc3)c(C#N)cc2C1,-5,?,21,94*,18,.
O=C(Nc1ccc(F)cc1)Nc1ccc([N+](=O)[O-])cn1,4,7,-2,-7,20,54*
Nc1c(C(=O)NCCN2CCOCC2)c2nc3ccccc3nc2n1-c1ccc2c(c1)OCO2,-5,12,7,0,29,117
CS(=O)(=O)N1CCC(Oc2ccccc2C(=O)NCCCc2cccnc2)CC1,0,-1,2,4,-2,106
COc1ccc(NC(=O)NNc2cc(N3CCOCC3)nc(N3CCOCC3)n2)cc1,-32,66*,2,4,19,100
COCCCn1c(C(=O)N2CCOCC2)cc2c(=O)n3ccccc3nc21,-4,0,.,.,.,109
Cc1ccc(C)c(C2NC(=O)c3ccccc3N2)c1 (configuration not stated),5,-1,-2,6,28,96
CCOc1ccc(C2C3=C(CC(C)(C)CC3=O)N(CC(=O)O)C3=C2C(=O)CC(C)(C)C3)cc1OCC,-18,3,.,.,.,101
COc1cc2c(cc1OC)C(C)N(C(=O)CCc1c[nH]c3ccccc13)CC2 (configuration not stated),-12,6,.,.,.,95
Cc1ccc(S(=O)(=O)NCc2ccc3c(c2)cc(C)n3C)cc1,2,5,-5,-3,0,71*
c1cncc(-c2csc(-c3cccnc3)n2)c1,0,9,.,.,.,105
CC1(C(=O)NNC(=O)c2ccc(=O)oc2)CC1Br (configuration not stated),-6,17,31,84*,-2,92
SMILES,pCIP destab,RanGTP-Imp inh,Runt-CBFb FRET,Runt-SMMHC FRET,Hck Nef HTS,DSG3 Ab inh
Cc1cc(C)cc(-n2c(N)c(C(=O)Nc3c(C)n(C)n(-c4ccccc4)c3=O)c3nc4ccccc4nc32)c1,-1,-6,-9,-80,54*,122
COCCN(C(=O)COC(=O)c1ccc(Br)o1)c1c(N)n(Cc2ccccc2)c(=O)[nH]c1=O,.,.,.,.,.,96
NS(=O)(=O)c1ccc(-c2ccc(/C=C3\NC(=S)NC3=O)o2)cc1,-8,0,.,.,.,95
CC(=O)Nc1c(S(=O)(=O)c2ccccc2)c2nc3ccccc3nc2n1Cc1ccccc1,2,23*,20,73*,6,91
O=c1[nH]c2ccccc2nc1/C=C/c1ccc(Cl)cc1,-8,23*,-32,37,21,97
Fc1ccc2nncc(SCc3ccccc3Cl)c2c1,.,.,.,.,.,109
Cc1ccc(NC(NC(=O)OCCn2c([N+](=O)[O-])cnc2C)C(Cl)(Cl)Cl)cc1 (configuration not stated),3,18*,0,-1,1,.
COc1ccc(S(=O)(=O)Nc2ccc(Cc3ccncc3)cc2)cc1OC,-12,-1,.,.,.,40*
Cc1ccc(C(=O)NNC(=O)c2csc(N3CCOCC3)n2)o1,.,0,.,.,.,96*
CCn1c2ccccc2c2cc(NC(=O)N3CCCCC3)ccc21,.,.,.,.,.,97
CCOC(=O)c1cc2c(=O)n3ccccc3nc2n(CCOC)c1=NC(=O)c1c(-c2c(F)cccc2Cl)noc1C,-22,.,68*,86*,39,.
O=c1cc(CN2CCN(Cc3ccccc3)CC2)c2cc3c(cc2o1)CCC3,-10,-1,2,81*,15,115
COc1ccccc1/C=C/C(=O)NCC(=O)N/N=C/c1ccc(C)o1,13,1,.,.,.,116
CC(=O)N1c2ccc(S(=O)(=O)NCCC(=O)Nc3ccc(F)cc3)cc2CC1C (configuration not stated),-2,-1,.,.,.,93
CC(C)(C)OC(=O)N1CCCN(C(=O)Nc2ccccc2)CC1,-3,-3,1,2,3,87*
Cc1ccccc1NC(=O)c1cn2c(nc3ccccc32)c(C#N)c1C,-10,10,-56,81*,23,103
CSCCC(NS(=O)(=O)c1ccc(Cl)cc1)C(=O)N1CCN(c2ccccc2)CC1 (configuration not stated),.,.,.,.,.,-2.0*
Cc1nc(S(=O)(=O)c2ccc(Cl)cc2)c(N(C)C)o1,-2,1,.,.,.,94
CCc1c(C)c(C#N)c2[nH]c3ccccc3n2c1=S,-1,10,15,84*,-152,.
CC1CN(c2sc(S(C)(=O)=O)nc2S(=O)(=O)c2ccc(Cl)cc2)CC(C)O1 (configuration not stated),6,16*,.,.,.,75*
Oc1c(CN2CCN(c3ccccn3)CC2)cc(Cl)c2cccnc12,7,24*,-2,-14,-2,97
Cc1cc(C)c2c(n1)nn1c(NCCOCCO)cc(C)nc21,-8,38*,28,72*,51*,.
C[C@H](CO)N1C[C@H](C)[C@@H](CN(C)S(=O)(=O)c2cccs2)Oc2ccc(NC(=O)Nc3ccccc3)cc2C1=O,.,.,.,.,.,101
COc1ccc(OC)c(N(CC(=O)NCCSCc2ccc(C)cc2)S(C)(=O)=O)c1,9,7,.,.,.,105
